Read-outs that look alike come from different tables or passages of the source.
Assays:
[1] = test system: A3G (APOBEC3G); conditions: biochemical assays, prior studies, ref [14]–[18], cited from earlier work
[2] = biological target: A3G-mycHis (APOBEC3G) (Homo sapiens, UniProt Q9HC16); test: Fluorescence-based ssDNA cytosine deaminase assay with purified A3G-mycHis; format: biochemical; conditions: for reproducibility of A3G inhibitory activity (in words): introductory summary of own findings, assay format not stated
Method in brief: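 Human A3G-mycHis purified by C-terminal His tag from HEK293T cells and diluted in pH 7.4 Tris buffer with Triton and protease inhibitors. Enzyme incubated with 10 pmol 6-FAM/TAMRA ssDNA containing one CCC site. Then UDG treatment for 2 hrs at 37 °C, NaOH cleavage for 30 min, and neutralisation. Fluorescence read at ex 490/em 520 nm. Peptides from 10 mM DMSO stocks; n = 3, mean ± SEM; IC50 from curve fit.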

[3] = test system: A3G (APOBEC3G); test: PCR and restriction-based ssDNA deamination assay; format: biochemical, human; conditions: 10 nM A3G, 1 nM ssDNA, 37 °C, 30 min, pH 7.0, gel representative of >3 independent experiments

Chain of A3G-mycHis (APOBEC3G) (Q9HC16 whole entry): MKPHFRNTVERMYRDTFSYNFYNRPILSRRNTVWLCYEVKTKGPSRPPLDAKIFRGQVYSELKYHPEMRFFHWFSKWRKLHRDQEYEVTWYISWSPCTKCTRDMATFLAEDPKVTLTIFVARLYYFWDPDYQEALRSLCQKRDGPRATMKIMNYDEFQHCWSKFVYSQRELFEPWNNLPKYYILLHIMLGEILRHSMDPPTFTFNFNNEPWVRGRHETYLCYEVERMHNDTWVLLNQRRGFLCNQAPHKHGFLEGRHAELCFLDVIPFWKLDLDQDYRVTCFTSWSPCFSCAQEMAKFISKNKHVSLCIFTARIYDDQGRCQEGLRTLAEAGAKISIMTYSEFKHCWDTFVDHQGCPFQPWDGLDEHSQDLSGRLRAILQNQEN

Substance: H-QLIHLYYFDCFSESA-OH [compound 6044]
- published A3G inhibitory activity (in words) ([1]; listed as Vif 105–119): low micromolar inhibitory activities
- published A3G inhibitory activity (in words) ([1]; listed as Vif peptide 105–119): sub-micromolar inhibitory activities
- specificity of A3G inhibition (in words) ([2]; conclusion from scrambled and reverse peptide comparison): non-specific
- reproducibility of A3G inhibitory activity (in words) [2]: reproducible A3G inhibitory activity

Substance: H-VKHHMYISGKAKGWF-OH [Vif25–39]
- A3G inhibitory effect (in words) [3]: no inhibitory effect
- published A3G inhibitory activity (in words) [1]: low micromolar inhibitory activities
- published A3G inhibitory activity (in words) ([1]; listed as Vif peptide 25–39): sub-micromolar inhibitory activities
- reproducibility of A3G inhibitory activity (in words) [2]: did not find significant A3G inhibitory activity

Reference: publication PMC5186364 (Journal of molecular biology, 2016)
